One test deals with Pseudomonas aeruginosa. The experiment in a line: Antibacterial activity against Pseudomonas aeruginosa ATCC 27853 after 24 hrs by broth microdilution method. It counts as functional. The note with it: ATCC 27853, 24 h. In outline:
(§1)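 Bacteria grown and tested in Mueller-Hinton broth. Seven 2-fold dilutions spanning 32 to 0.5 µg mL-1, each well inoculated with bacterial suspension at 10^7 CFU mL-1, incubated 37 °C for 24 h. Turbidity read at 600 nm. MIC is the lowest concentration giving 80% growth reduction versus the compound-free growth control. DMSO (5% v/v) in TBS as negative control, triplicates.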
On the technique in general: Dilution methods test growth across graded concentrations, often in twofold steps.

Another test relates to Staphylococcus aureus. The experiment in a line: Antibacterial activity against Staphylococcus aureus ATCC 25923 after 24 hrs by broth microdilution method. The note with it: ATCC 25923, 24 h. Type of test: functional. An outline of the steps:
as §1

In another test the test system is Bacillus subtilis. The test is described as follows: Antibacterial activity against Bacillus subtilis ATCC 6633 after 24 hrs by broth microdilution method. It counts as functional. Particulars: ATCC 6633, 24 h. In outline: as §1
Test [1] deals with Staphylococcus epidermidis. The test is described as follows: Antibacterial activity against Staphylococcus epidermidis ATCC 12228 after 24 hrs by broth microdilution method. It counts as functional. Particulars: ATCC 12228, 24 h. An outline of the steps: as §1
For a further test, the system named is Listeria monocytogenes. The test is described as follows: Antibacterial activity against Listeria monocytogenes ATCC 7644 after 24 hrs by broth microdilution method. Type of test: functional. The note with it: ATCC 7644, 24 h. In outline:
as §1

In a further test the test system is Enterococcus faecalis. The experiment in a line: Antibacterial activity against Enterococcus faecalis ATCC 29212 after 24 hrs by broth microdilution method. It counts as functional. The note with it: ATCC 29212, 24 h. In outline:
as §1

In another test the test system is Bacillus cereus. The test is described as follows: Antibacterial activity against Bacillus cereus ATCC 11778 after 24 hrs by broth microdilution method. It counts as functional. The note with it: ATCC 11778, 24 h. In outline:
as §1

The next test relates to Candida albicans. The experiment in a line: Antibacterial activity against Candida albicans ATCC 10231 after 48 hrs by broth microdilution method. Type of test: functional. An outline of the steps:
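Yeast grown and tested in Mueller-Hinton broth, microdilution with seven 2-fold dilutions from 32 to 0.5 µg mL-1. Inoculum at 10^7 CFU mL-1, 37 °C for 48 h. Growth measured as turbidity at 600 nm. MIC is the lowest concentration cutting growth by 80% relative to the compound-free control. DMSO (5% v/v) in TBS as negative control, run in triplicate.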

Another test has as its system Salmonella enteritidis. The experiment in a line: Antibacterial activity against Salmonella enteritidis ATCC 13076 after 24 hrs by broth microdilution method. Type of test: functional, Salmonella enterica subsp. enterica serovar Enteritidis. Particulars: Salmonella enterica, ATCC 13076, 24 h. An outline of the steps: as §1
The test system of another test is Escherichia coli. The experiment in a line: Antibacterial activity against Escherichia coli ATCC 25922 after 24 hrs by broth microdilution method. Type of test: functional. The note with it: ATCC 25922, 24 h. An outline of the steps: as §1

In brackets after ≈: the same amount, converted by molar mass.

On to `COc1cc([C@@H]2CC(=O)c3c(cc(O)c(C/C=C(\C)CCC=C(C)C)c3O)O2)ccc1O`, for which the MIC is above 32 µg/mL against Pseudomonas aeruginosa; 8 µg/mL (≈ 18.2 µM) in the test on Staphylococcus aureus; 8 µg/mL (≈ 18.2 µM) against Bacillus subtilis; 4 µg/mL (≈ 9.12 µM) in test [1]; 4 µg/mL (≈ 9.12 µM) against Listeria monocytogenes; 8 µg/mL (≈ 18.2 µM) with Enterococcus faecalis. In addition, the MIC with Bacillus cereus is 4 µg/mL (≈ 9.12 µM); with Candida albicans (ATCC 10231, 48 h) it was above 32 µg/mL; against Salmonella enteritidis it was above 32 µg/mL; with Escherichia coli, above 32 µg/mL.

As to `COc1cc([C@H]2Oc3cc(O)c(C/C=C(\C)CCC=C(C)C)c(O)c3C(=O)[C@@H]2O)ccc1O`, the minimum inhibitory concentration (MIC) with Pseudomonas aeruginosa is above 32 µg/mL; against Staphylococcus aureus, 2 µg/mL (≈ 4.4 µM); in the test with Bacillus subtilis it was 4 µg/mL (≈ 8.8 µM); in [1], 2 µg/mL (≈ 4.4 µM); against Listeria monocytogenes it was 2 µg/mL (≈ 4.4 µM); against Enterococcus faecalis, 4 µg/mL (≈ 8.8 µM). Also, the minimum inhibitory concentration (MIC) against Bacillus cereus is 2 µg/mL (≈ 4.4 µM); in the test on Candida albicans (ATCC 10231, 48 h), above 32 µg/mL; against Salmonella enteritidis, above 32 µg/mL; against Escherichia coli it was above 32 µg/mL.

`COc1cc([C@@H]2CC(=O)c3c(cc(O)c(C/C=C(\C)CCC=C(C)C)c3O)O2)cc(O)c1O`: the MIC against Pseudomonas aeruginosa was above 32 µg/mL; against Staphylococcus aureus it was 2 µg/mL (≈ 4.4 µM); in the test with Bacillus subtilis, 4 µg/mL (≈ 8.8 µM); in test [1], 4 µg/mL (≈ 8.8 µM); with Listeria monocytogenes, 4 µg/mL (≈ 8.8 µM); in the test on Enterococcus faecalis, 4 µg/mL (≈ 8.8 µM). The MIC is 4 µg/mL (≈ 8.8 µM) in the test with Bacillus cereus; above 32 µg/mL against Candida albicans (ATCC 10231, 48 h); above 32 µg/mL in the test on Salmonella enteritidis; above 32 µg/mL against Escherichia coli.

As to `COc1cc([C@@H]2CC(=O)c3c(cc(O)c(C/C=C(\C)CCC=C(C)C)c3O)O2)cc(OC)c1O`, the MIC in the test with Pseudomonas aeruginosa is above 32 µg/mL; with Staphylococcus aureus, 4 µg/mL (≈ 8.54 µM); with Bacillus subtilis, 4 µg/mL (≈ 8.54 µM); in [1] it was 4 µg/mL (≈ 8.54 µM); in the test with Listeria monocytogenes it was 4 µg/mL (≈ 8.54 µM); against Enterococcus faecalis, 4 µg/mL (≈ 8.54 µM). The minimal inhibitory concentration (MIC) against Bacillus cereus is 4 µg/mL (≈ 8.54 µM); against Candida albicans (ATCC 10231, 48 h) it was above 32 µg/mL; with Salmonella enteritidis, above 32 µg/mL; in the test on Escherichia coli, above 32 µg/mL.

In the case of `CC(C)=CCC/C(C)=C/Cc1c(O)cc2c(c1O)C(=O)C[C@@H](c1ccc(O)cc1)O2` [BONANNIONE A], the minimal inhibitory concentration (MIC) with Pseudomonas aeruginosa is above 32 µg/mL; against Staphylococcus aureus it was 8 µg/mL (≈ 19.6 µM); against Bacillus subtilis it was 4 µg/mL (≈ 9.79 µM); in test [1], 4 µg/mL (≈ 9.79 µM); against Listeria monocytogenes it was 4 µg/mL (≈ 9.79 µM); in the test with Enterococcus faecalis, 4 µg/mL (≈ 9.79 µM). Moreover, the MIC in the test with Bacillus cereus was 4 µg/mL (≈ 9.79 µM); in the test on Candida albicans (ATCC 10231, 48 h) it was above 32 µg/mL; against Salmonella enteritidis, above 32 µg/mL; against Escherichia coli it was above 32 µg/mL.

As to `O=C(O)c1cn(C2CC2)c2cc(N3CCNCC3)c(F)cc2c1=O` [CIPROFLOXACIN], the minimal inhibitory concentration (MIC) in the test on Staphylococcus aureus was found to be 0.5 µg/mL (≈ 1.51 µM); in the test with Bacillus subtilis, 2 µg/mL (≈ 6.04 µM); in test [1], 1 µg/mL (≈ 3.02 µM); in the test with Listeria monocytogenes, 1 µg/mL (≈ 3.02 µM); against Enterococcus faecalis, 1 µg/mL (≈ 3.02 µM); in the test with Bacillus cereus it was 1 µg/mL (≈ 3.02 µM). It took 0.015 µg/mL (≈ 0.0453 µM) to inhibit growth against Salmonella enteritidis (MIC).

For `CC(C)=CCC/C(C)=C/Cc1c(O)cc2c(c1O)C(=O)C[C@@H](c1ccc(O)c(O)c1)O2` [NYMPHAEOL A], the minimum inhibitory concentration (MIC) was above 32 µg/mL in the test on Pseudomonas aeruginosa; 4 µg/mL (≈ 9.42 µM) in the test on Staphylococcus aureus; 4 µg/mL (≈ 9.42 µM) against Bacillus subtilis; 4 µg/mL (≈ 9.42 µM) in test [1]; 4 µg/mL (≈ 9.42 µM) in the test with Listeria monocytogenes; 4 µg/mL (≈ 9.42 µM) in the test with Enterococcus faecalis. Further, the MIC against Bacillus cereus is 4 µg/mL (≈ 9.42 µM); in the test on Candida albicans (ATCC 10231, 48 h), above 32 µg/mL; against Salmonella enteritidis, above 32 µg/mL; against Escherichia coli, above 32 µg/mL.

Take `COc1cc([C@@H]2CC(=O)c3c(cc(O)c(C/C=C(\C)C/C=C/C(C)(C)O)c3O)O2)ccc1O` [TOMENTODIPLACONE B]: the MIC (in the test with Pseudomonas aeruginosa; against Staphylococcus aureus; with Bacillus subtilis; in test [1]; in the test on Listeria monocytogenes; with Enterococcus faecalis) was above 32 µg/mL each time. Moreover, the MIC with Bacillus cereus is above 32 µg/mL; against Candida albicans (ATCC 10231, 48 h), above 32 µg/mL; against Salmonella enteritidis it was above 32 µg/mL; against Escherichia coli, above 32 µg/mL.

Regarding `C=C(C)C(O)CC/C(C)=C/Cc1c(O)cc2c(c1O)C(=O)C[C@@H](c1ccc(O)c(OC)c1)O2` (stereo partly specified) [TOMENTODIPLACONE], the minimum inhibitory concentration (MIC) against Pseudomonas aeruginosa is above 32 µg/mL; against Staphylococcus aureus, 16 µg/mL (≈ 35.2 µM); in test [1], 32 µg/mL (≈ 70.4 µM); in the test with Listeria monocytogenes, 32 µg/mL (≈ 70.4 µM); with Bacillus cereus, 16 µg/mL (≈ 35.2 µM); against Candida albicans (ATCC 10231, 48 h), above 32 µg/mL. For the same compound, the minimum inhibitory concentration (MIC) against Salmonella enteritidis and against Escherichia coli was above 32 µg/mL each time.

Turning to NYSTATIN, in the test on Candida albicans, the MIC was 4 µg/mL.

For orientation: MIC means the least concentration at which growth counts as inhibited.

Values taken from ChEMBL document CHEMBL1149844, “Antibacterial C-geranylflavonoids from Paulownia tomentosa Fruits” (2008).
